For 31 compounds, Ki and Ratio Ki results are on record in ChEMBL document CHEMBL4706586, “Structure-activity relationships for a series of (Bis(4-fluorophenyl)methyl)sulfinylethyl-aminopiperidines and -piperidine amines at the dopamine transporter: Bioisosteric replacement of the piperazine improves metabolic stability” (Eur J Med Chem, 2020).

Where only a bound is given, the exact number is not on record here.

In assay [1] the target is Sigma non-opioid intracellular receptor 1 (Cavia porcellus, UniProt Q60492). Kind of assay: Displacement of [3H](+)-pentazocine from sigma 1 receptor in guinea pig brain cortex membranes after 120 mins by scintillation counting analysis. Type of assay: cell membranes, Membrane. Summed up:
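Male guinea pig cortex membranes in 10 mM Tris-HCl/0.32 M sucrose pH 7.4, 5.0 mg/well original wet weight; [3H](+)-pentazocine 3 nM final; inhibitor serial dilutions in 30% DMSO vehicle, triplicate; 120 min at RT; nonspecific with 10 μM PRE084 or (+)-pentazocine.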
A general note: In a radioligand displacement assay an active substance lowers the binding of a labelled ligand.

Assay [2] addresses Sodium-dependent dopamine transporter (Rattus norvegicus, UniProt P23977). The assay can be described thus: Displacement of [3H]WIN35428 from DAT in Sprague-Dawley rat striatal membranes incubated for 120 mins by microbeta scintillation counting method. It counts as cell membranes, Striatum, Membrane.
In assay [3] the target is Sodium-dependent serotonin transporter (Rattus norvegicus, UniProt P31652). The assay can be described thus: Displacement of [3H]citalopram from SERT in Sprague-Dawley rat midbrain membranes incubated for 60 mins by microbeta scintillation counting method. Type of assay: cell membranes, Membrane.
For assay [4], the species on record is Rattus norvegicus. Kind of assay: Selectivity ratio of Ki for SERT in Sprague-Dawley rat midbrain membranes to Ki for DAT in Sprague-Dawley rat striatum membranes.
The nature of assay [5]: Selectivity ratio of Ki for sigma 1 receptor in guinea pig brain cortex membranes to Ki for DAT in Sprague-Dawley rat striatum membranes. Type of assay: cell membranes.
For assay [6], the target named is D(2) dopamine receptor (Homo sapiens, UniProt P14416). The assay can be described thus: Displacement of [3H]-N-methylspiperone from human D2L receptor expressed in HEK293 cell membranes measured after 60 mins by microbeta scintillation counting method. On the set-up: species or system Membrane. Summed up: (§1)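 Membranes from HEK293 cells stably expressing human D2LR, D3R or D4.4R; 20 μg/well protein (D2LR, D3R) or 30 μg/well (D4.4R); [3H]-N-methylspiperone 0.4 nM final; half-log dilutions in 30% DMSO, triplicate; 60 min RT; nonspecific 10 μM (+)-butaclamol.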

Assay [7] deals with D(3) dopamine receptor (Homo sapiens, UniProt P35462). The assay can be described thus: Displacement of [3H]-N-methylspiperone from human D3 receptor expressed in HEK293 cell membranes measured after 60 mins by microbeta scintillation counting method. On the set-up: species or system Membrane. Summed up: as §1
D(3) dopamine receptor, sequence (P35462 whole entry): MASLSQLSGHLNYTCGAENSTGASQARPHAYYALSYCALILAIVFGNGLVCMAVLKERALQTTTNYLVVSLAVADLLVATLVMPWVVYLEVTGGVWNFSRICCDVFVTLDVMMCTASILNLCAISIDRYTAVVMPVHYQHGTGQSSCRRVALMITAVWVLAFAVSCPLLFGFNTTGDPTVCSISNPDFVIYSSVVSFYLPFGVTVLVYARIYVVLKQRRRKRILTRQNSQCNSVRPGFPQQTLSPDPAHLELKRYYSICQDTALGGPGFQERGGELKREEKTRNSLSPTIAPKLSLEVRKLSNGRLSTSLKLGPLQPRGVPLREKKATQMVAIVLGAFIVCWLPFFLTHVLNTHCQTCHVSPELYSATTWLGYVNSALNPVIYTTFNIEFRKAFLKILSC

Sigma non-opioid intracellular receptor 1, sequence (Q60492 whole entry): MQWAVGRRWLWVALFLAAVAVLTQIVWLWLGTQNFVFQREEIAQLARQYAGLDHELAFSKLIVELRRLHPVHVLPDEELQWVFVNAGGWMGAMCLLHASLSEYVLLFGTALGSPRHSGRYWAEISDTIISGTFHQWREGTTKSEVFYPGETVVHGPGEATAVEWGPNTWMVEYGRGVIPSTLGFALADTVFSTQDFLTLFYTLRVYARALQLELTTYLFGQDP
Sodium-dependent serotonin transporter, sequence (P31652 whole entry): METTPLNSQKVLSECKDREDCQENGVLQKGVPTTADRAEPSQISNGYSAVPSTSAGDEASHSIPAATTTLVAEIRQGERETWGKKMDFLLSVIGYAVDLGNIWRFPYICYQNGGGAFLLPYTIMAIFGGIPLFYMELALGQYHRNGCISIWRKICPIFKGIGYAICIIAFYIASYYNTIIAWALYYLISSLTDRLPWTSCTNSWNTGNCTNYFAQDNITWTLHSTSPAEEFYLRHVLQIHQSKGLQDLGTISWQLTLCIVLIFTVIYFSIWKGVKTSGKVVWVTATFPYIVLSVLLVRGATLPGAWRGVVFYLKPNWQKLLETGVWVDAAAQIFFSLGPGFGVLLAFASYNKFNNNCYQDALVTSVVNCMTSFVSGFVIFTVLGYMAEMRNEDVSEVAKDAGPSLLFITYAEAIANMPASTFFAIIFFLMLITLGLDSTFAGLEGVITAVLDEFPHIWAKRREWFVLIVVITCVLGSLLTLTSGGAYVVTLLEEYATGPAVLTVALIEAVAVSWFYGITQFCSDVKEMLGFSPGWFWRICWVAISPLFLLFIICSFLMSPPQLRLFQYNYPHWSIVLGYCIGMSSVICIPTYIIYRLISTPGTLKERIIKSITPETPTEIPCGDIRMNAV
Sodium-dependent dopamine transporter, sequence (P23977 whole entry): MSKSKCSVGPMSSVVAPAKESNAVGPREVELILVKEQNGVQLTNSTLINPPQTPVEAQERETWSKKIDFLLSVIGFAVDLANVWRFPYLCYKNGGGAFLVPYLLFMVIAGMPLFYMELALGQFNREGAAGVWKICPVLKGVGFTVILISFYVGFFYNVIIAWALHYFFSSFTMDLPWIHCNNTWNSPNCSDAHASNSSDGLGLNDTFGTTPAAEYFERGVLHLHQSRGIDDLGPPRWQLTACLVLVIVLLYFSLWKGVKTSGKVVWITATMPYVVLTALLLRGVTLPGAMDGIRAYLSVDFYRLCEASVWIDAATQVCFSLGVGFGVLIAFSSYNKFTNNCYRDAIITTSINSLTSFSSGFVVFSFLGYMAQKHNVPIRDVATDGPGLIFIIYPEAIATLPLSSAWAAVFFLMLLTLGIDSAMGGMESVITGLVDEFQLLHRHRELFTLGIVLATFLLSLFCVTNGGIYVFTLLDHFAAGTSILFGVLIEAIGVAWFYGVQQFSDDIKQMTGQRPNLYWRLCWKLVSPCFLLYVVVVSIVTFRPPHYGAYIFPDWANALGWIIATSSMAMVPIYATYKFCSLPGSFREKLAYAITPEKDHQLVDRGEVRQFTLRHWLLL
D(2) dopamine receptor, sequence (P14416 whole entry): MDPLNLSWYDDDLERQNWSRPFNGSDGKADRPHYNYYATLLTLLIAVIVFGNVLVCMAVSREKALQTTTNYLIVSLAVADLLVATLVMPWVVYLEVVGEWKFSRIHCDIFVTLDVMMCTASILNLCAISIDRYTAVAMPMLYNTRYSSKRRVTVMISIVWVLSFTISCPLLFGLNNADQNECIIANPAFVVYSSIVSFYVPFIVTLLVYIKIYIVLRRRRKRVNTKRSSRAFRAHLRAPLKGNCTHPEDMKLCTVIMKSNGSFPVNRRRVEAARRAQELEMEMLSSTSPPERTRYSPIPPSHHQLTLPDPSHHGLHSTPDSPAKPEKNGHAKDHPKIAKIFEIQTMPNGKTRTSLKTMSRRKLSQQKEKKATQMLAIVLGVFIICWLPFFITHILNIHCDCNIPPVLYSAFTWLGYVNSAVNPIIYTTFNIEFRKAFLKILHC

On to `Fc1ccc(C(SCCNC2CCN(Cc3cc4ccccc4[nH]3)CC2)c2ccc(F)cc2)cc1`, for which affinity in assay [1] was put at a Ki of 205 nM. This lies in the sub-micromolar range.
For the compound `CN(CCSC(c1ccc(F)cc1)c1ccc(F)cc1)C1CCN(C(=O)c2ccc(F)cc2)CC1`, the Ki amounted to 190 nM in assay [2], 2440 nM in assay [3] and 7.11 nM in assay [1]. Moreover, the Ratio Ki in assay [4] turned out to be 12.8; in assay [5], 0.04.
Take `CN(CCSC(c1ccc(F)cc1)c1ccc(F)cc1)C1CCN(C(=O)c2ccccc2F)CC1`: the inhibition constant Ki in assay [2] was 222 nM; in assay [3], 992 nM; in assay [1], 5.87 nM. Also, the Ratio Ki stood at 4.47 in assay [4] and 0.03 in assay [5].
For the compound `NC(=O)C[S@+]([O-])C(c1ccc(F)cc1)c1ccc(F)cc1`, the results for the Ki in assay [2], in assay [3] and in assay [1] were 2970 nM, 15000 nM and over 100000 nM, respectively. The Ratio Ki in assay [4] was 5.05; in assay [5], over 34.
In the case of `CC(O)CN1[C@H](C)CN(CCSC(c2ccc(F)cc2)c2ccc(F)cc2)C[C@@H]1C` (stereo not given in full), the Ratio Ki was 641 in assay [4] and 0.243 in assay [5]. The Ki in assay [6] was 11900 nM; in assay [7] it was 1470 nM.
In the case of `O=C(c1ccc(F)cc1F)N1CCC(NCC[S+]([O-])C(c2ccc(F)cc2)c2ccc(F)cc2)CC1` (stereo not given), the inhibition constant (Ki) in assay [2] worked out at 564 nM; in assay [3], 4610 nM; in assay [1], 171 nM. For the same compound, the results for the Ratio Ki in assay [4] and in assay [5] were 8.17 and 0.3, respectively.
Take `Fc1ccc(C(SCCNC2CCN(CCc3ccccc3)CC2)c2ccc(F)cc2)cc1`: the inhibition constant Ki in assay [1] was 57.7 nM. For the same compound, the Ratio Ki in assay [4] amounted to 4.57; in assay [5], 1.83.
As to `NC(=O)C[S+]([O-])C(c1ccc(F)cc1)c1ccc(F)cc1` (racemic), the inhibition constant Ki in assay [2] is 4090 nM; in assay [3] it was 48700 nM; in assay [1], over 100000 nM. Besides, the Ratio Ki in assay [4] is 11.9; in assay [5], over 24.
As for `Fc1ccc(C(SCCNC2CCN(Cc3cc4ccccc4o3)CC2)c2ccc(F)cc2)cc1`, the values for the inhibition constant Ki in assay [2], in assay [3] and in assay [1] were 120 nM, 695 nM and 205 nM, respectively. Besides, the results for the Ratio Ki in assay [4] and in assay [5] were 5.79 and 1.71, respectively.
Turning to `[O-][S+](CCN1CCN(CC(O)Cc2ccccc2)CC1)C(c1ccc(F)cc1)c1ccc(F)cc1` (stereo not given), the Ki in assay [2] was found to be 2.6 nM; in assay [3], 12700 nM; in assay [1], 41.6 nM.
Turning to `CC(C)(C)CN1CCC(NCC[S+]([O-])C(c2ccc(F)cc2)c2ccc(F)cc2)CC1` (stereo not given), the affinity in assay [1] corresponds to a Ki of 542 nM. In addition, the Ratio Ki stood at 16.2 in assay [4] and 1.26 in assay [5].
Consider `O=C(c1cc2ccccc2o1)N1CCC(NCCSC(c2ccc(F)cc2)c2ccc(F)cc2)CC1`, for which the inhibitory constant (Ki) in assay [1] came out at 304 nM. In other words, the sub-micromolar range.
In turn, `Fc1ccc(C(SCCNC2CCN(Cc3ccc(C(F)(F)F)cc3)CC2)c2ccc(F)cc2)cc1` registered a Ki in assay [1] of 186 nM. Against the preceding compound, the Ki is about 1.6-fold lower.
`Fc1ccc(C(SCCNC2CCN(CC3CC3)CC2)c2ccc(F)cc2)cc1`: in assay [1], the inhibition constant Ki was determined as 269 nM. The values for the Ratio Ki in assay [4] and in assay [5] were 3.93 and 0.66, respectively.
Turning to `CC(O)CN1CCN(CCSC(c2ccc(F)cc2)c2ccc(F)cc2)CC1` (stereo not given), the inhibitory constant (Ki) in assay [2] was 37.8 nM; in assay [3] it was 6800 nM; in assay [1] it was 2.24 nM.
`O=C(c1ccccc1)N1CCC(NCC[S+]([O-])C(c2ccc(F)cc2)c2ccc(F)cc2)CC1` (stereo not given) gave a Ki in assay [1] of 585 nM.
For `CN(CC[S+]([O-])C(c1ccc(F)cc1)c1ccc(F)cc1)C1CCN(C(=O)c2ccccc2F)CC1` (stereo not given), the inhibition constant (Ki) in assay [2] amounted to 7380 nM; in assay [3], 251000 nM; in assay [1], 516 nM. The Ratio Ki in assay [4] was determined as 34; in assay [5], 0.07.
With `O=C(c1cc2ccccc2[nH]1)N1CCC(NCCSC(c2ccc(F)cc2)c2ccc(F)cc2)CC1`, the Ki in assay [2] was found to be 177 nM; in assay [1], 1130 nM.
Compound `Fc1ccc(C(SCCN2CCC(NCc3ccc(Cl)cc3)CC2)c2ccc(F)cc2)cc1` had a Ki in assay [1] of 62.4 nM. For the same compound, the Ratio Ki amounted to 4.59 in assay [4] and 0.72 in assay [5].
As to `O=C(c1ccccc1F)N1CCC(NCCSC(c2ccc(F)cc2)c2ccc(F)cc2)CC1`, the inhibitory constant (Ki) came to 46.1 nM in assay [2], 351 nM in assay [3] and 3.57 nM in assay [1]. The Ratio Ki in assay [4] came out at 7.61; in assay [5], 0.08.
`Fc1ccc(CNC2CCN(CCSC(c3ccc(F)cc3)c3ccc(F)cc3)CC2)cc1`: the affinity in assay [1] corresponds to a Ki of 41.4 nM. Also, the Ratio Ki in assay [4] was determined as 4.79; in assay [5] it was 0.74.
In turn, `O=C(C1CC1)N1CCC(NCCSC(c2ccc(F)cc2)c2ccc(F)cc2)CC1` had an inhibition constant Ki in assay [1] of 46.4 nM. In addition, the Ratio Ki in assay [4] is 5.67; in assay [5] it was 0.26.
Regarding `Fc1ccc(C(SCCN2CCC(NCc3ccc(C(F)(F)F)cc3)CC2)c2ccc(F)cc2)cc1`, the Ki in assay [1] was determined as 162 nM.
Take `O=C(c1ccccc1F)N1CCC(NCC[S+]([O-])C(c2ccc(F)cc2)c2ccc(F)cc2)CC1` (stereo not given): the Ki in assay [2] is 604 nM; in assay [3], 14200 nM; in assay [1], 1310 nM. Besides, the Ratio Ki in assay [4] is 23.5; in assay [5], 2.16.
For the compound `NC(=O)C[S@@+]([O-])C(c1ccc(F)cc1)c1ccc(F)cc1`, the Ki in assay [2] was 4830 nM; in assay [3], 38900 nM; in assay [1] it was over 100000 nM. In addition, the Ratio Ki in assay [4] is 8.05; in assay [5], over 21.
For `CC(C)(C)C(=O)N1CCC(NCC[S+]([O-])C(c2ccc(F)cc2)c2ccc(F)cc2)CC1` (stereo not given), the Ki in assay [1] came to 11200 nM. The Ratio Ki in assay [4] came to 3.14; in assay [5] it was 1.1.
Take `CC(C)N(CCSC(c1ccc(F)cc1)c1ccc(F)cc1)C1CCN(C(=O)c2ccccc2F)CC1`: the Ki in assay [2] stood at 1530 nM; in assay [3], 16300 nM; in assay [1], 126 nM. Further, the values for the Ratio Ki in assay [4] and in assay [5] were 10.7 and 0.08, respectively.
For the compound `Fc1ccc(C(SCCN2CCC(NCc3ccccc3)CC2)c2ccc(F)cc2)cc1`, the affinity in assay [1], expressed as Ki, was 60.9 nM. Besides, the Ratio Ki in assay [4] was determined as 3.06; in assay [5] it was 0.56.
In assay [1], `CC(C)(C)CN1CCC(NCCSC(c2ccc(F)cc2)c2ccc(F)cc2)CC1` returned a Ki of 315 nM. For the same compound, the Ratio Ki in assay [4] worked out at 3.39; in assay [5], 1.13.
The matching figures for `Fc1ccc(C(SCCNC2CCN(Cc3ccccc3)CC2)c2ccc(F)cc2)cc1`: 3.81 nM, 12.4 and 0.12.
`Fc1ccc(C(SCCNC2CCN(Cc3ccc(Cl)cc3)CC2)c2ccc(F)cc2)cc1` had an inhibitory constant (Ki) in assay [1] of 45.5 nM. The Ratio Ki in assay [4] stood at 9.04; in assay [5], 1.15.

In general, Ki refers to the dissociation constant of the complex between target and ligand, obtained from inhibition or displacement. Read a high Ki as weaker binding.
